High-throughput results from PubChem.
Only some compounds are listed: those with a hit (about 9.4% of all), similar ones and a draw of the others.
SKKanGAS inh – inhibitors of SKKanGAS S. pyogenes growth in kanamycin (SK-promoter or general growth effect); AID 1662; 300,000 compounds, 1.3% hits; inhibition, % at 7.5 µM; BacTiter-Glo, 6 h;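 active means mean replicate score, as percent of positive control median, at least 50; inconclusive means mean below 50 but one replicate at or above 50; inactive means mean and every replicate below 50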;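 further: strain carries kanamycin resistance gene driven by streptokinase promoter and grows in 40 µg/ml kanamycin; loss of luminescence reflects streptokinase promoter inhibition or plain growth inhibition; 0% = median of DMSO wells and 100% = positive control at its reference dose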
T cruzi repl – T. cruzi replication inhibition | 300,000 compounds, 1.4% hits | inhibition, % (test concentration not listed) | AID 1885 | T. cruzi beta-gal in NIH3T3, luminescence, 90 h;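 active means mean inhibition across valid replicates above about 55%, limit read from the data; inconclusive means mean below that limit but half or more replicates reach it; inactive means mean below it, under half of replicates reach it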;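 further: signal also drops with host cell toxicity which is not excluded here; 0% = plate median of DMSO wells and 100% = zero luminescence signal; higher percent means less beta-gal luminescence so fewer parasites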
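System: Mouse NIH/3T3 fibroblasts infected with β-gal-expressing T. cruzi Tulahuen C4 | Quantity: NIH/3T3 cells, 5,000 per well | Reagent: 5000 reporter trypomastigotes per well | Dosing: Compound pinned at 50 nL/well, DMSO | Schedule: 3 h host attachment, then at least 90 h co-culture | Detection: GalScreen luminescence, 60 min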
CSC inhib – blocks cancer stem cells. cancer stem cell-like cells viability, luminescence. inhibition, % at 7.5 µM. 300,000 compounds, 1.1% hits; in the data active means inhibition above about 75%; inconclusive means no clear call, values can overlap the other calls; tested in HMLE shEcad cells
Beta apoptosis – beta cell apoptosis inhibition; AID 435005; INS-1E cytokine-induced death, ATP luminescence, 48 h; percent of positive-control rescue, neutral wells zero; 300,000 compounds, 0.8% hits; protection from apoptosis, % (test concentration not listed);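 active means Every replicate reaches about 75%, or at least half do and their mean reaches it too, limit read from the data; inconclusive means At least half of replicates reach the limit but their mean does not; inactive means Under half of replicates reach the limit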;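 further: 0% = cytokine-treated negative control wells and 100% = positive control rescue; higher means more ATP so stronger rescue from cytokine killing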
Mdm2-MdmX inh – inhibitors of human Mdm2/MdmX interaction; O15151+Q00987; SaOS-2 split-luciferase Mdm2/MdmX complementation, luminescence; inhibition, % at 8 µM; 330,000 compounds, 3% hits; AID 485346;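 active means inhibition of at least 50% at 8 µM in the primary screen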
Target sequence (O15151 whole entry, looked up): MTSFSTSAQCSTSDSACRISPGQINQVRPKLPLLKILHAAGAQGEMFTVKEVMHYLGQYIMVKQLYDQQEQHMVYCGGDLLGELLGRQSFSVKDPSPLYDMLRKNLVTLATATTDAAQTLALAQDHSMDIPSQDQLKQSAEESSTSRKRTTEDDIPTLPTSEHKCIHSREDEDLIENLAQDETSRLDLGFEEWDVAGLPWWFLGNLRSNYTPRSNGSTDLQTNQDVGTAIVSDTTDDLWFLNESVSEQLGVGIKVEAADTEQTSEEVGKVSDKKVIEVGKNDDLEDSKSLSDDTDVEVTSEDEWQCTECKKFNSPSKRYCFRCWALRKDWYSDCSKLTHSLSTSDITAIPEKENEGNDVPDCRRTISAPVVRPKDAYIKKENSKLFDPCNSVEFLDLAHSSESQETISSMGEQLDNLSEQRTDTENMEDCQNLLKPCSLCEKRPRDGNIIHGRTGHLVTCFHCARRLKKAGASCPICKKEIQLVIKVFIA
Target sequence (Q00987 whole entry, looked up): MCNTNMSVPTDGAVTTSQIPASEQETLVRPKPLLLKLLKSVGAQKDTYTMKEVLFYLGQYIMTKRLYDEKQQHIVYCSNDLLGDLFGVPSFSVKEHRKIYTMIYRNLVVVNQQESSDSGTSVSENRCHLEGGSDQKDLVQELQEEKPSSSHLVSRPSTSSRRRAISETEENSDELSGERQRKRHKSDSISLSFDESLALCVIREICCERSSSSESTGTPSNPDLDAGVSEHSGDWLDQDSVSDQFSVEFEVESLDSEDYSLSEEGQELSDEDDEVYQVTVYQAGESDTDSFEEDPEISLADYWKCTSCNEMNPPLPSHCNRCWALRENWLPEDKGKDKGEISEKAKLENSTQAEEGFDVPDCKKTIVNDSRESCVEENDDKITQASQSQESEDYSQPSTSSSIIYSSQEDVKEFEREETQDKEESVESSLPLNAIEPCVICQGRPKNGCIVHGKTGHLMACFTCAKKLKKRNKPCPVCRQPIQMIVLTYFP
L major viab – reduces viability of Leishmania major promastigotes; AID 1063; inhibition, % at 10 µM; resazurin fluorescence viability; 200,000 compounds, 9% hits; in the data active means inhibition above about 50%;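 further: promastigotes grown with compound for 44 hours at 28 °C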
Active calls of the source: *; ? = inconclusive; . = no result given.

SMILES	SKKanGAS inh	T cruzi repl	CSC inhib	Beta apoptosis	Mdm2-MdmX inh	L major viab
CCN1CCN(Cc2ccc(OCc3ccccc3)cc2)CC1	3	34	?	-6	-31	92*
O=C(NC1CCN(C(=O)Nc2ccc(F)cc2)CC1)c1cccc(F)c1	-4	-11	-8	2	8	.
CC(C)n1cc(CN2CCCC(CO)(Cc3cccc(Cl)c3)C2)cn1 (stereo not given)	-9	51	9	-6	-2	87*
CC(C)N1CCC(N2CCN(Cc3ccc(-c4ccc(Cl)cc4)o3)CC2CCO)CC1 (stereo not given)	-3	30	-5	2	12	88*
CC(=O)c1cccc(NC(=O)c2ccc(N(Cc3ccc(C)cc3)S(C)(=O)=O)cc2)c1	25	-6	.	.	22	53*
O=C(Oc1c(CN2CCOCC2)cc(Cl)c2cccnc12)c1ccccc1F	12	74*	22	63	46	101*
O=C(NCCNC1CCC(c2ccccc2)CC1)c1cccs1 (stereo not given)	-5	39	17	0	20	94*
Cc1cc(C(=O)N2CCc3c([nH]c4ccccc34)C2c2cccc(Cl)c2)nn1C (stereo not given)	29	56*	15	6	29	30
COc1ccc(C(NC(=O)CC(C)C)c2c(O)ccc3ccccc23)cc1 (stereo not given)	10	13	13	-6	9	.
CCn1c2ccc(/C(C)=N\O)cc2c2cc(/C(C)=N\O)ccc21	-1	.	26	-12	-2	54*
C/C(Cn1nnc([N+](=O)[O-])n1)=N\NC(=O)c1ccc(C)cc1	-3	49	-7	7	.	39
Cc1ccccc1-n1c(C)nnc1SCC(=O)NNC(=O)c1ccccc1	-13	-13	1	-6	-30	-7
CCn1c(=O)c([N+](=O)[O-])c(NCc2ccco2)c2ccccc21	-12	1	-13	-2	20	.
O=C(Nc1ccccc1-c1ccccc1)NC1CC2CCCC(C1)N2Cc1ccc(F)cc1 (stereo not given)	7	45	12	23	22	69*
C/C(=N/NC(=O)c1cc(-c2ccccc2)nc2c(Cl)cccc12)c1cccnc1	90*	41	13	14	17	.
N=c1n(CCN2CCOCC2)c2ccccc2n1CC(O)COc1ccccc1 (stereo not given)	2	-3	.	-3	16	14
Cc1ccccc1C(=O)Nc1ccnn1C1CCN(Cc2ccccn2)CC1	-1	-14	-8	-6	2	.
Cn1c(=O)c2c(nc(SCC(=O)N3c4ccccc4CCc4ccccc43)n2C)n(C)c1=O	.	.	.	.	.	52*
Cc1cc(NCCN2CCOCC2)c2ccc3ccccc3c2n1	-15	65*	-1	27	-12	14
CN(C(=O)c1ccc(NC(=O)Cc2cccc(NC(=O)C3CCN(C(=O)C4CCCCC4)CC3)c2)cc1)C1CCCC1	.	.	-28	2	17	.
CC1CCN(CCCCOc2cccc(C(C)C)c2)CC1	-8	28	23	-1	-3	.
O=C(c1cc(-c2ccccc2Cl)nc2ccccc12)N1CCN(c2ccccn2)CC1	.	.	9	98*	-22	.
CC1CCC(C(C)C)C(OCC(O)CN2CCOCC2)C1 (stereo not given)	1	-12	-3	-7	21	8
CCC(C)NC(=O)c1ccc(CN2CCc3ccccc3C2)cc1 (stereo not given)	3	13	-28	1	9	.
COc1ccc(-c2cc(=O)c3ccccc3o2)cc1	-2	4	11	.	-92	.
SMILES	SKKanGAS inh	T cruzi repl	CSC inhib	Beta apoptosis	Mdm2-MdmX inh	L major viab
CN(C)S(=O)(=O)c1cccc(C(=O)Nc2cc(Cl)ccc2O)c1	2	-1	-5	-3	15	-7
COCCNC(=O)/C(C#N)=C/c1cccc(NC(=O)c2ccccc2Cl)c1	-2	-29	-4	.	-24	30
O=C(CSc1nc2ccccc2s1)c1ccc(O)cc1O	6	3	18	-13	-22	.
c1ccc(Cc2ccc(OCCCNC3CCCC3)cc2)cc1	2	67*	46	1	39	100*
O=C(NC1CC1)C1=C[C@H](c2csc3ccccc23)C[C@H](OCCCCO)O1	3	7	-19	-1	28	85*
CN1CCN(S(=O)(=O)c2cnccc2N2CCN(c3cccc(Cl)c3)CC2)CC1	-6	56*	-13	-1	14	32
Cc1ccc2c(c1)N(C)/C(=C/c1cccc[n+]1CCO)S2	1	?	7	98*	9	.
O=C(CCl)Nc1cccc(Oc2cnccn2)c1	-3	1	14	-6	33	.
COc1ccc(CN2CC(=O)N(c3ccc(C)cc3)C2=S)cc1OC	2	-9	7	4	-9	2
COc1cccc(NC(=S)N(CCCN2CCC(C)CC2)Cc2cccs2)c1	3	-4	9	-6	1	68*
O=C(C[N+]1(CC#Cc2ccccc2)CCCCC1)c1ccccc1	-4	22	-3	-3	-27	45
CC(=O)c1c(N2CCN(Cc3ccccc3)CC2)nc(=S)n(Cc2ccccc2)c1C	-13	10	-9	-8	-7	63*
Cc1ccc2nc(-c3cccc(-c4cccc(Cl)c4)c3)c(NCc3ccccc3)n2c1	31	22	?	94*	20	.
CC(CCc1ccccc1)NC(=O)CSc1cccc[n+]1[O-] (stereo not given)	-7	11	16	-3	9	-8
COc1ccc2c(c1)c(CC(=O)NCc1cc([N+](=O)[O-])ccc1O)c(C)n2C(=O)c1ccc(Cl)cc1	51*	-1	5	8	3	.
CCOC(=O)C1CCCN(c2oc(-c3ccc(OC)cc3)nc2C#N)C1 (stereo not given)	-16	11	4	0	12	27
c1ccc(CCNc2nc(-c3cccnc3)cs2)cc1	16	16	-23	-5	-38	13
O=C(C1COc2ccccc2O1)N1CCN(Cc2ccc3c(c2)OCO3)CC1 (stereo not given)	-1	18	38	-7	16	89*
O=C(CCNc1ccc(F)cc1)c1ccco1	0	19	12	-4	-24	97*
CC12CCC(c3c(C(=O)Nc4nccs4)nn(-c4ccccc4)c31)C2(C)C (stereo not given)	?	26	23	11	37	100*
O=C(NC(c1cccnc1)C(F)(F)F)c1cc(COc2ccc3c(c2)CCCC3)on1 (stereo not given)	10	14	27	107*	-15	.
COc1ccc(NC(=O)/C(C#N)=C/c2ncc([N+](=O)[O-])n2C)c(OC)c1	19	-11	-13	4	24	.
COc1ccc(Cl)cc1NC(=O)c1cccc(NC(=O)CCC(=O)O)c1	-7	-1	-6	.	-17	-7
COc1cccc(CN2CCN(CC(=O)NCCc3ccccc3)CC2)c1	4	8	-12	-1	18	.
